How the values were obtained:
Assay type in all cases: functional
[1] = test system: U-251; experiment: Growth inhibition of human U251 cells after 48 hrs by sulforhodamine B assay; conditions: U-251, 48 h
In short: (§1)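 NCI-60 panel screen by SRB assay (Rubinstein method). Percentage growth taken from optical density of SRB colour, read before and 48 hrs after exposure to compound or vehicle control. All analogues first screened at 10^-5 M. Analogues giving 60% growth inhibition at that level in at least eight lines then went to a five-concentration dose-response study.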

[2] = Growth inhibition of human LOXIMVI cells after 48 hrs by sulforhodamine B assay; conditions: LOX IMVI; in short: as §1
[3] = Growth inhibition of human SNB75 cells after 48 hrs by sulforhodamine B assay; conditions: SNB-75, 48 h; in short: as §1
[4] = Growth inhibition of human SF295 cells after 48 hrs by sulforhodamine B assay; conditions: SF-295, 48 h; in short: as §1
[5] = Growth inhibition of human SF268 cells after 48 hrs by sulforhodamine B assay; conditions: SF-268, 48 h; in short: as §1
[6] = Growth inhibition of human SW620 cells after 48 hrs by sulforhodamine B assay; conditions: SW-620, 48 h; in short: as §1
[7] = test system: KM12; experiment: Growth inhibition of human KM12 cells after 48 hrs by sulforhodamine B assay; conditions: KM12, 48 h; in short: as §1
[8] = test system: HT-29; experiment: Growth inhibition of human HT-29 cells after 48 hrs by sulforhodamine B assay; conditions: HT-29, 48 h; in short: as §1
[9] = Growth inhibition of human HCT15 cells after 48 hrs by sulforhodamine B assay; conditions: HCT-15, 48 h; in short: as §1
[10] = Growth inhibition of human HCC2998 cells after 48 hrs by sulforhodamine B assay; conditions: HCC 2998, 48 h; in short: as §1
[11] = Growth inhibition of human COLO205 cells after 48 hrs by sulforhodamine B assay; conditions: COLO 205, 48 h; in short: as §1
[12] = test system: NCI-H460; experiment: Growth inhibition of human NCI-H460 cells after 48 hrs by sulforhodamine B assay; conditions: NCI-H460, 48 h; in short: as §1
[13] = test system: NCI-H23; experiment: Growth inhibition of human NCI-H23 cells after 48 hrs by sulforhodamine B assay; conditions: NCI-H23, 48 h; in short: as §1
[14] = Growth inhibition of human HOP62 cells after 48 hrs by sulforhodamine B assay; conditions: HOP-62, 48 h; in short: as §1
[15] = test system: A549; experiment: Growth inhibition of human A549/ATCC cells after 48 hrs by sulforhodamine B assay; conditions: A549, 48 h; in short: as §1
[16] = test system: SR; experiment: Growth inhibition of human SR cells after 48 hrs by sulforhodamine B assay; in short: as §1
[17] = Growth inhibition of human RPMI8226 cells after 48 hrs by sulforhodamine B assay; conditions: RPMI-8226, 48 h; in short: as §1
[18] = Growth inhibition of human MOLT4 cells after 48 hrs by sulforhodamine B assay; conditions: MOLT-4, 48 h; in short: as §1
[19] = test system: K562; experiment: Growth inhibition of human K562 cells after 48 hrs by sulforhodamine B assay; conditions: K562, 48 h; in short: as §1
[20] = Growth inhibition of human HL-60(TB) cells after 48 hrs by sulforhodamine B assay; conditions: HL-60, 48 h; in short: as §1
[21] = test system: CCRF-CEM; experiment: Growth inhibition of human CCRF-CEM cells after 48 hrs by sulforhodamine B assay; in short: as §1
[22] = test system: MDA-MB-435; experiment: Growth inhibition of human MDA-MB-435 cells after 48 hrs by sulforhodamine B assay; conditions: MDA-MB-435, 48 h
In short: (§2)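 NCI-60 sulforhodamine B screen. Compounds were first tested at a single dose of 10⁻⁵ M; hits, defined as ≥60% growth inhibition in at least eight lines, went on to a five-concentration dose–response. SRB optical density was read before and 48 h after exposure to compound or vehicle. Percentage growth was calculated from OD.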

[23] = test system: SK-MEL-2; experiment: Growth inhibition of human SK-MEL-2 cells after 48 hrs by sulforhodamine B assay; conditions: SK-MEL-2, 48 h; in short: as §1
[24] = Growth inhibition of human IGROV1 cells after 48 hrs by sulforhodamine B assay; conditions: IGROV-1, 48 h; in short: as §1
[25] = Growth inhibition of human OVCAR3 cells after 48 hrs by sulforhodamine B assay; conditions: OVCAR-3, 48 h; in short: as §2
[26] = Growth inhibition of human NCI-ADR-RES cells after 48 hrs by sulforhodamine B assay; in short: as §1
[27] = Growth inhibition of human SKOV3 cells after 48 hrs by sulforhodamine B assay; conditions: SK-OV-3, 48 h; in short: as §1
[28] = test system: 786-0; experiment: Growth inhibition of human 786-0 cells after 48 hrs by sulforhodamine B assay; conditions: 786-0, 48 h; in short: as §1
[29] = test system: A498; experiment: Growth inhibition of human A498 cells after 48 hrs by sulforhodamine B assay; conditions: A498, 48 h; in short: as §2
[30] = test system: ACHN; experiment: Growth inhibition of human ACHN cells after 48 hrs by sulforhodamine B assay; in short: as §1
[31] = test system: CAKI-1; experiment: Growth inhibition of human CAKI-1 cells after 48 hrs by sulforhodamine B assay; conditions: CAKI-1, 48 h; in short: as §1
[32] = Growth inhibition of human UO31 cells after 48 hrs by sulforhodamine B assay; conditions: UO-31, 48 h; in short: as §1
[33] = Growth inhibition of human PC3 cells after 48 hrs by sulforhodamine B assay; conditions: PC-3, 48 h; in short: as §1
[34] = Growth inhibition of human DU145 cells after 48 hrs by sulforhodamine B assay; conditions: DU-145, 48 h; in short: as §1
[35] = test system: MCF7; experiment: Growth inhibition of human MCF7 cells after 48 hrs by sulforhodamine B assay; conditions: MCF7, 48 h; in short: as §1
[36] = test system: MDA-MB-231; experiment: Growth inhibition of human MDA-MB-231 cells after 48 hrs by sulforhodamine B assay; conditions: MDA-MB-231, 48 h; in short: as §1
[37] = test system: MDA-MB-468; experiment: Growth inhibition of human MDA-MB-468 cells after 48 hrs by sulforhodamine B assay; conditions: MDA-MB-468, 48 h; in short: as §1
[38] = read-out: LD50 (the source's name)

Structure (SMILES): Clc1ccc(-c2n[nH]nc2-c2ccccn2)c(Cl)c1
- GI50 [1]: 5.35 µM
- CC50 [1, 38]: > 100 µM
- GI50 [2]: 4.83 µM
- CC50 [2, 38]: > 100 µM
- GI50 [3]: 1.58 µM
- CC50 [3, 38]: > 100 µM
- GI50 [4]: 3.01 µM
- CC50 [4, 38]: > 100 µM
- GI50 [5]: 7.36 µM
- CC50 [5, 38]: > 100 µM
- GI50 [6]: 4.4 µM
- LD50 (concentration killing 50% of cells) [6]: > 100 µM
- GI50 [7]: 6.87 µM
- LC50 (concentration killing 50% of cells) ([7]; read-out: LD50): > 100 µM
- GI50 [8]: 4.56 µM
- LC50 (concentration killing 50% of cells) ([8]; read-out: LD50): > 100 µM
- GI50 [9]: 2.93 µM
- CC50 [9, 38]: > 100 µM
- GI50 [10]: 9.16 µM
- CC50 [10, 38]: > 100 µM
- GI50 [11]: 2.89 µM
- CC50 [11, 38]: > 100 µM
- GI50 [12]: 3.67 µM
- CC50 [12, 38]: > 100 µM
- GI50 [13]: 9.13 µM
- LC50 (concentration giving 50% cell kill) ([13]; read-out: LD50): > 100 µM
- GI50 [14]: 5.32 µM
- LC50 (concentration killing 50% of cells) ([14]; read-out: LD50): > 100 µM
- GI50 [15]: 4.85 µM
- CC50 [15, 38]: > 100 µM
- GI50 [16]: 5.43 µM
- LC50 (concentration giving 50% net cell kill) ([16]; read-out: LD50): > 100 µM
- GI50 [17]: 10.7 µM
- CC50 [17, 38]: > 100 µM
- GI50 [18]: 4.23 µM
- CC50 [18, 38]: > 100 µM
- GI50 [19]: 5.5 µM
- CC50 [19, 38]: > 100 µM
- GI50 [20]: 5.75 µM
- CC50 [20, 38]: > 100 µM
- GI50 [21]: 3.38 µM
- LC50 (concentration killing 50% of cells) ([21]; read-out: LD50): > 100 µM
- GI50 [22]: 2.2 µM
- LC50 (concentration killing 50% of cells) ([22]; read-out: LD50): > 100 µM
- GI50 [23]: 6.52 µM
- CC50 [23, 38]: > 100 µM
- GI50 [24]: 5.94 µM
- CC50 [24, 38]: > 100 µM
- GI50 [25]: 3.38 µM
- LC50 (concentration giving 50% net cell kill) ([25]; read-out: LD50): > 100 µM
- GI50 [26]: 3.92 µM
- CC50 [26, 38]: > 100 µM
- GI50 [27]: 2.72 µM
- LC50 (concentration killing 50% of cells) ([27]; read-out: LD50): > 100 µM
- GI50 [28]: 2.75 µM
- LC50 (concentration killing 50% of cells) ([28]; read-out: LD50): > 100 µM
- GI50 [29]: 3.18 µM
- LC50 (50% net cell kill) ([29]; read-out: LD50): > 100 µM
- GI50 [30]: 1.75 µM
- CC50 [30, 38]: > 100 µM
- GI50 [31]: 8.42 µM
- CC50 [31, 38]: > 100 µM
- GI50 [32]: 6.84 µM
- LC50 (concentration killing 50% of cells) ([32]; read-out: LD50): > 100 µM
- GI50 [33]: 4.5 µM
- CC50 [33, 38]: > 100 µM
- GI50 [34]: 1.41 µM
- CC50 [34, 38]: > 100 µM
- GI50 [35]: 2.58 µM
- CC50 [35, 38]: > 100 µM
- GI50 [36]: 5.89 µM
- CC50 [36, 38]: > 100 µM
- GI50 [37]: 3.2 µM
- CC50 [37, 38]: > 100 µM
